Activity calls are given as the source filed them.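 How the source made its calls, unless noted: active means viability loss from added drug above about 55%, and viability with drug at most 40%, in both replicates (limit read from the data, passing the limit was not always enough); inconclusive means both conditions met in only one replicate; inactive means neither replicate meets both conditions.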
Experiments:
[1] = reducers of endogenous Her2 protein level, primary screen, SKBR3 breast tumor cells, AlphaScreen, ATP viability (AID 461;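 active means Her2 level under about 52% in both replicate screens, with viability over 70% of control, limit read from the data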;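 on Her2 level: lower value means less Her2 protein in the cells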;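 on viability: percent of carrier control wells set as 100% viability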); conditions: 18-24 h, measured here: SKBR3 viability, ATP luminescence, at 10 µM
[2] = biological target: Receptor tyrosine-protein kinase erbB-2 (Homo sapiens) (UniProt P04626); assay: as above; conditions: 18-24 h, at 10 µM, stronger effect = lower value
[3] = SK-BR-3 cell growth inhibitors, pilot screen, 24 h, human (AID 572;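 active means viability at or below 10% of carrier control in both of two separate runs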;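 further: compound exposure lasted between 18 and 24 h rather than exactly 24 h; 100% = carrier-treated control wells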); conditions: SK-BR-3 viability, CellTiter-Glo luminescence, at 10 µM, stronger effect = lower value
[4] = HUVEC growth inhibition – cell-based, human, primary screen (AID 575;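 active means viability at or below 30% in both replicate assays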;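 further: 100% = median of untreated cell wells with 0.1% DMSO on each plate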); conditions: HUVEC proliferation, CellTiter-Glo luminescence, 72 h; at 10 µM; stronger effect = lower value
Summary of the method: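 Timing: 72 h treatment at 37 °C; material: HUVEC primary cells; technique: CellTiter-Glo luminescence measuring cellular ATP; controls: vehicle and MePR control wells; measure: percent of median DMSO-control luminescence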

[5] = growth inhibitors of H69AR lung tumor, primary screen, human, duplicate replicates (AID 580;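 active means viability at or under a set limit in both replicates, limit being median viability minus 3 SD, cut at about 48% in these data, passing the limit was not always enough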;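 further: 100% = mean luminescence of untreated wells and 0% = no signal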); conditions: H69AR lung tumor cells viability, ATP luminescence, 72 h; at 10 µM; stronger effect = lower value
[6] = reversal of MRP1-mediated doxorubicin resistance, pilot screen, H69AR cells, doxorubicin co-treatment (AID 601); conditions: CellTiter-Glo, 72 h, at 10 µM; for differential viability (reversal): stronger effect = higher value
[7] = 384-well plate pilot, post-Golgi transport modulator project, inhibition of yeast transport mutant growth (AID 636; in the data active means inhibition above about 31%); conditions: absorbance 615 nm, about 18 h, stronger effect = higher value
[8] = growth suppression of yeast trafficking mutant, preliminary HTS, modulators of trafficking downstream of Golgi apparatus project, 1536-format plate, OD 615 nm (AID 637; in the data active means inhibition above about 30%); conditions: yeast transport mutant growth, absorbance 615 nm, 18 h; stronger effect = higher value
[9] = H69AR cells + 2 uM doxorubicin, measured here: viability with 2 uM doxorubicin, stronger effect = lower value
[10] = H69AR cells, compound alone cytotoxicity

Sequence of Receptor tyrosine-protein kinase erbB-2 (Homo sapiens) (P04626 whole entry, looked up): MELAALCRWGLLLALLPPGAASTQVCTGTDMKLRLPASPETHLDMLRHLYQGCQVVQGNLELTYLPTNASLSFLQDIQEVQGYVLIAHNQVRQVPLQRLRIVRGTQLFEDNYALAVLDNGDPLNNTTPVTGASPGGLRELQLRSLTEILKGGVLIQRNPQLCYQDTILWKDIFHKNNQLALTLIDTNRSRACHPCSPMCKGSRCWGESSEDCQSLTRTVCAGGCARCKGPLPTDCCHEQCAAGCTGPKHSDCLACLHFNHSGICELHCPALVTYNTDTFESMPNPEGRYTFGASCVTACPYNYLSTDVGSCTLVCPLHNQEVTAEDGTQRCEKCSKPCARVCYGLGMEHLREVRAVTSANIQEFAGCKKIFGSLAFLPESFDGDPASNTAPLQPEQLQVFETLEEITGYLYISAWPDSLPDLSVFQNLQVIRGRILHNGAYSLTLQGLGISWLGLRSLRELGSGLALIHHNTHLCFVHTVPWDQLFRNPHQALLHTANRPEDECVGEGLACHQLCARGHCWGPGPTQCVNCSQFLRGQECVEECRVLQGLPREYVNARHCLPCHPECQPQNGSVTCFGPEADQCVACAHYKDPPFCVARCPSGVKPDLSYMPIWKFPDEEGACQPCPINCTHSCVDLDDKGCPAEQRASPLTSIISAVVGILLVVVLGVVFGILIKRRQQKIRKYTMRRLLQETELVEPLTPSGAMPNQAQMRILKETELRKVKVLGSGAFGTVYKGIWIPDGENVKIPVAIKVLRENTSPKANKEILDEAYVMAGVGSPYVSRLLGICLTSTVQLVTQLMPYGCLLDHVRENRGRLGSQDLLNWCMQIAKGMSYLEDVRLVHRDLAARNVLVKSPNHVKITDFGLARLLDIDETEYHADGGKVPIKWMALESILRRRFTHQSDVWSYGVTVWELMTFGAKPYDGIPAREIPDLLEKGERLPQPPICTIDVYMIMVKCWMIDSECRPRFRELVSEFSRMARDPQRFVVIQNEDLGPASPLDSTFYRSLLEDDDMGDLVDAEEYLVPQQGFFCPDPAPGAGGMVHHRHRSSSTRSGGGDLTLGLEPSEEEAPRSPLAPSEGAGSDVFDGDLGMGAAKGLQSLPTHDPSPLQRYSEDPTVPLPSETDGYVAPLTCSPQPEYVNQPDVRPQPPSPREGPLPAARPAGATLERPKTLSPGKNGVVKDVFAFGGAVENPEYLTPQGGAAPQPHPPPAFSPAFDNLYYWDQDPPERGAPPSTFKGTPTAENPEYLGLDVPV

Structure (SMILES)	viability [1] [%]	Her2 level [2]	viability [3]	viability [4]	viability [5]	differential viability (reversal) ([6]; H69AR cells + 2 uM doxorubicin)	viability [6, 9] [%]	viability [6, 10] [%]	inhibition [7]	inhibition [8]
COC(=O)c1cc2oc(C)cc2n1CC(=O)N(C)c1ccccc1	93	92.5% (inactive)	93% (inactive)	83.2% (inactive)	95.4% (inactive)	7.45% (inactive)	88	95.4	-1.92% (inactive)	-2.17% (inactive)
CCOC(=O)c1sc(N)c(C(=O)OCC)c1COC(=O)C1CC(=O)N(Cc2ccco2)C1 (stereo not given)	91.5	113% (inactive)	91.5% (inactive)	80.7% (inactive)	72.4% (inactive)	22.6% (inactive)	49.8	72.4	-7.6% (inactive)	-8.71% (inactive)
CC(=O)c1c(C)[nH]c(C(=O)N2CCN(C(=O)c3ccco3)CC2)c1C	85	102% (inactive)	85% (inactive)	94.5% (inactive)	99.1% (inactive)	0.42% (inactive)	98.7	99.1	-2.3% (inactive)	-0.49% (inactive)
O=C(O)C1CCCCC1C(=O)NCCc1ccccc1 (stereo not given)	87.5	104% (inactive)	87.5% (inactive)	103% (inactive)	99.2% (inactive)	7.15% (inactive)	92	99.2	0.55% (inactive)	10.3% (inactive)
O=C(C1CC1)N1CCC(c2nc(-c3ccc(S(=O)(=O)NCC4CCCO4)cc3)no2)CC1 (stereo not given)	74.5	114% (inactive)	74.5% (inactive)	54.7% (inactive)	90.6% (inactive)	-9.35% (inactive)	99.9	90.6	0.41% (inactive)	-0.82% (inactive)
CC1=NC(Nc2nc(C)c3ccccc3n2)=NC(C)(C)C1	78.5	72.5% (inactive)	78.5% (inactive)	74.3% (inactive)	62.4% (inactive)	-14.6% (inactive)	77	62.4	-0.39% (inactive)	-7.38% (inactive)
Cc1nnc(SCC(=O)N2CCN(S(=O)(=O)c3ccccc3)CC2)[nH]c1=O	109	98.5% (inactive)	109% (inactive)	109% (inactive)	107% (inactive)	15.5% (inactive)	91.2	107	-6.67% (inactive)	-2.9% (inactive)
Cc1c(Cl)cccc1N1C(=O)c2ccccc2C1=O	89.5	85.5% (inactive)	89.5% (inactive)	99.5% (inactive)	111% (inactive)	2.93% (inactive)	108	111	-4.86% (inactive)	-2.3% (inactive)
O=C(CNC(=O)c1ccccc1C(=O)O)c1ccccc1	128	79.5% (inactive)	128% (inactive)	100% (inactive)	90% (inactive)	7.15% (inactive)	82.8	90	2.6% (inactive)	-0.49% (inactive)
Cc1cc(C)c(Cn2c(=O)n(CCCC(=O)NCc3ccco3)c(=O)c3ccccc32)c(C)c1	99	97.5% (inactive)	99% (inactive)	89.4% (inactive)	94.9% (inactive)	11.4% (inactive)	83.5	94.9	-1.45% (inactive)	9.18% (inactive)
Cn1c(SCC(=O)N2CCOCC2)nnc1-c1cccc(NC(=O)c2ccccc2F)c1	102	82.5% (inactive)	102% (inactive)	94% (inactive)	91.5% (inactive)	11.4% (inactive)	80.1	91.5	-0.92% (inactive)	3.06% (inactive)
CCOc1ccc(Cc2nn[nH]n2)cc1	86.5	84.5% (inactive)	86.5% (inactive)	108% (inactive)	101% (inactive)	5.14% (inactive)	96.3	101	-5.89% (inactive)	-3.49% (inactive)
Nn1c(CSc2nc3ccccc3o2)nnc1CSc1nc2ccccc2o1	86	94.5% (inactive)	86% (inactive)	115% (inactive)	103% (inactive)	24.1% (inactive)	78.6	103	-4.4% (inactive)	-1.8% (inactive)
FC(F)(F)c1nnc2sc(-c3cccs3)nn12	102	86.5% (inactive)	102% (inactive)	93.9% (inactive)	113% (inactive)	19.7% (inactive)	93	113	-7.43% (inactive)	4.6% (inactive)
O=S(=O)(Nc1ncccn1)c1ccc(Nc2ncnc3ccccc23)cc1	97.5	93% (inactive)	97.5% (inactive)	81.2% (inactive)	95.7% (inactive)	1.15% (inactive)	94.5	95.7	-7.57% (inactive)	3.11% (inactive)
CCOc1ccc(-n2cc(C(=O)N3CCN(C)CC3)c3cc(OC)c(OC)cc3c2=O)cc1	87	104% (inactive)	87% (inactive)	103% (inactive)	97.1% (inactive)	-12.4% (inactive)	110	97.1	1.62% (inactive)	-0.16% (inactive)
COc1ccc(OCC(=O)N2CCN(C(=O)Cc3ccccc3)CC2)cc1	90	96% (inactive)	90% (inactive)	101% (inactive)	84.6% (inactive)	-12.1% (inactive)	96.7	84.6	0% (inactive)	23.2% (inactive)
Brc1ccc(-c2csc(/N=C/N3CCOCC3)n2)cc1	113	100% (inactive)	113% (inactive)	85% (inactive)	97.6% (inactive)	5.1% (inactive)	92.5	97.6	-4.4% (inactive)	-7.1% (inactive)
COCCCNC(=O)CCc1nc(-c2ccccc2Cl)no1	102	95% (inactive)	102% (inactive)	103% (inactive)	93.3% (inactive)	-0.855% (inactive)	94.1	93.3	0.39% (inactive)	6.39% (inactive)
CCOc1ccc(C(C)=O)cc1COc1ccc(-n2cnnn2)cc1	99	108% (inactive)	99% (inactive)	111% (inactive)	77.2% (inactive)	-2.58% (inactive)	79.8	77.2	-4% (inactive)	-8.52% (inactive)
COc1ccc(C(=O)c2ccccc2)c(O)c1	86.5	110% (inactive)	86.5% (inactive)	97.7% (inactive)	106% (inactive)	13.6% (inactive)	92	106	-3.33% (inactive)	22.7% (inactive)
N#CCCCCn1c(-c2cncs2)nc2ccccc21	93.5	126% (inactive)	93.5% (inactive)	84.2% (inactive)	93.8% (inactive)	13.5% (inactive)	80.3	93.8	-5% (inactive)	-5.33% (inactive)
CCCc1cn(S(=O)(=O)c2ccc(OC)cc2OC)nc1N	98	84.5% (inactive)	98% (inactive)	92.8% (inactive)	92.4% (inactive)	3.72% (inactive)	88.7	92.4	-7.2% (inactive)	0% (inactive)
CCN1C(=O)NC(c2cc(Br)ccc2OC)C(C(=O)OC)=C1C (stereo not given)	104	114% (inactive)	104% (inactive)	104% (inactive)	95.3% (inactive)	-2.65% (inactive)	98	95.3	-2.63% (inactive)	-8.1% (inactive)
COc1ccc(N(CC(=O)N2CCN(Cc3ccc4c(c3)OCO4)CC2)S(C)(=O)=O)cc1OC	106	89.5% (inactive)	106% (inactive)	108% (inactive)	96.2% (inactive)	9.96% (inactive)	86.2	96.2	-8.67% (inactive)	-2.58% (inactive)
C/C(N)=C(/C#N)C(=O)CSc1nnc(Nc2c(C)cccc2C)s1	108	79.5% (inactive)	108% (inactive)	93.7% (inactive)	103% (inactive)	28.5% (inactive)	74.6	103	-2.84% (inactive)	3.02% (inactive)
COc1ccccc1-n1c(C)nnc1SCC(N)=O	127	113% (inactive)	127% (inactive)	101% (inactive)	91.6% (inactive)	13.9% (inactive)	77.7	91.6	-5.33% (inactive)	-0.65% (inactive)
O=C1CCCC(O)=C1C=Nc1ccc2c(c1)oc1ccccc12	102	101% (inactive)	102% (inactive)	63.7% (inactive)	88.7% (inactive)	-11.3% (inactive)	100	88.7	-5.87% (inactive)	1.11% (inactive)
O=S(=O)(NC1CCCC1)c1ccc(S(=O)(=O)N2CCc3ccccc32)cc1	99.5	94.5% (inactive)	99.5% (inactive)	66.1% (inactive)	71.5% (inactive)	1.97% (inactive)	69.6	71.5	-4.94% (inactive)	-12.4% (inactive)
